“Also recorded” adds a separate entry of the source. Like-named read-outs stand apart in the source and are kept apart here. Peptide text beside a SMILES is read from it. * marks the point of attachment. Palmitoyl = CCCCCCCCCCCCCCCC(=O)*
Legend:
PAR1 [1] = target: T1, PAR1 (Homo sapiens, UniProt P25116); test: Ex vivo platelet aggregation to PAR1 agonist SFLLRN; type: in vivo; conditions: for inhibition at 2 mg/kg: read-out: inhibition of final aggregation to 8 μmol/L SFLLRN, 2 mg/kg
T1 sequence (P25116 22-425): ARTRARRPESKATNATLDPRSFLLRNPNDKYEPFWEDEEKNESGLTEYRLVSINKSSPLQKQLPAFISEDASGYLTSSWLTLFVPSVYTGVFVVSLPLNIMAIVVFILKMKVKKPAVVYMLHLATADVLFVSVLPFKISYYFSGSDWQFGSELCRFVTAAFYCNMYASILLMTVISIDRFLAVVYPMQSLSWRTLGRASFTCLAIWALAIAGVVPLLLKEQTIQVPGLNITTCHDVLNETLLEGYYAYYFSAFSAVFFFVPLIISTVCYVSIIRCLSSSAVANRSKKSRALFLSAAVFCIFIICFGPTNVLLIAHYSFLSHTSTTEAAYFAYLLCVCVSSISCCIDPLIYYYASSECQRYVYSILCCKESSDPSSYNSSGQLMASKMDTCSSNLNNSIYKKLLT

[2] = Safety, tolerability and hemostasis parameters in phase 1 subjects; type: in vivo, human
How it was run: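 Single ascending IV doses went to subjects with CAD or multiple CAD risk factors. Cohorts of 0.01–2 mg/kg received 1-h infusions; a final 0.5 mg/kg cohort received a 2-h infusion after antiallergic premedication. Assessments were at baseline, 0.5, 1, 2, 6 and 24 h, and 7–10 days. APTT, INR, ACT and bleeding time were regressed on dose using repeated-measures mixed-effects models with Bonferroni post hoc correction.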

[3] = Pharmacokinetics of PZ-128 in plasma and urine after 1 to 2 hours iv infusion; type: in vivo, human
PAR1 [4] = target: T1, PAR1; conditions: cited from earlier work
PAR1 [5] = target: T1, PAR1; conditions: cited from earlier work; remark: listed apart in the source

CCCCCCCCCCCCCCCC(=O)N[C@@H](CCCCN)C(=O)N[C@@H](CCCCN)C(=O)N[C@@H](CO)C(=O)N[C@@H](CCCNC(=N)N)C(=O)N[C@@H](C)C(=O)N[C@@H](CC(C)C)C(=O)N[C@@H](Cc1ccccc1)C(N)=O [PZ-128] (Palmitoyl-KKSRALF-NH2)
inhibition at 2 mg/kg (PAR1 [1]; 1 to 2-hour time points): 96 to 98%
inhibition at 2 mg/kg (PAR1 [1]; 6 to 192-hour time points): 15 to 21%
inhibition at 0.3 mg/kg (PAR1 [1]; read-out: mean inhibition of platelet aggregation (final), 8 μmol/L SFLLRN, 0.3 mg/kg, 30 minutes to 6 hours): 20 to 40%
inhibition at 0.5 mg/kg (PAR1 [1]; read-out: mean inhibition of platelet aggregation (final), 8 μmol/L SFLLRN, 0.5 mg/kg, 30 minutes to 6 hours): 40 to 60%
tolerability / allergic response ([2]; 0.5 mg/kg, 2-hour infusion, antiallergic premedication): none of these subjects had an allergic response; also recorded: appeared to be well tolerated
tolerability ([2]; 0.01-, 0.03-, 0.1-, and 0.3-mg/kg, 1-hour intravenous infusion): well tolerated
transient tingling or numb sensation in the skin ([2]; 0.5–2 mg/kg): commonly reported
subjects with no hemodynamic effects ([2]; 2-mg/kg dose over the 1-hour infusion): 50%
effects on coagulation, hemostasis parameters, or bleeding ([2]; any dose): No significant effects
heart rate, ECG parameters (RR, PR, QRS, QT, QTc, QTd) or pulmonary function ([2]; any dose): no significant changes
most important adverse event ([2]; highest doses (1–2 mg/kg), 1-hour infusion): acute allergic reactions
clinical chemistry, hematology, urinalysis ([2]; human, in vivo): not significantly affected
drug in plasma at 24 to 192 hours ([3]; all subjects): undetectable; also recorded: no detectable drug
PZ-128 in urine ([3]; any time point, all subjects): nondetectable; also recorded: little or no PZ-128 detected; also recorded: not renally cleared
Cmax ([3]; human, plasma, intravenous): 4700 to 21500 nM
Vd ([3]; human, plasma, intravenous): 0.11 to 0.17 L/kg
Cmax ([3]; human, plasma, intravenous, 0.5 mg/kg): 1800 to 2700 nM
half-life ([3]; human, plasma, iv): 1.3 to 1.8 h
level at time molar ([3]; human, plasma, iv): 1000 to 3000 nM
level at time molar at 6 h ([3]; human, plasma, iv, 0.5 mg/kg): < 500 nM
peak plasma drug levels, 2-mg/kg versus 1-mg/kg cohort ([3]; in vivo): 2 fold

CCOC(=O)N[C@@H]1CC[C@@H]2[C@@H](C1)C[C@H]1C(=O)O[C@H](C)[C@H]1[C@H]2/C=C/c1ccc(-c2cccc(F)c2)cn1 [Vorapaxar, vorapaxar]
inhibition of SFLLRN-induced aggregation at 2 hours (PAR1 [4]; 40-mg loading dose (≈0.4 mg/kg)): ≥ 80%
inhibition of SFLLRN-induced aggregation at 30 minutes (PAR1 [4]; 40-mg oral loading dose): no appreciable inhibition

CCOc1cc2c(c(F)c1OCC)C(=N)N(CC(=O)c1cc(N3CCOCC3)c(OC)c(C(C)(C)C)c1)C2 [atopaxar]
time to maximal platelet inhibition after the loading dose (PAR1 [5]; LANCELOT-ACS subjects): 6 h
QTc interval (PAR1 [5]; higher dose levels): prolongation of the QTc interval was observed in some individuals
